In ChEMBL document CHEMBL1139728, “Design, synthesis, and characterization of new embelin derivatives as potent inhibitors of X-linked inhibitor of apoptosis protein” (Bioorg Med Chem Lett, 2006) one finds Ki and IC50 data, which are given here for 6 compounds.

For test [1], the target named is E3 ubiquitin-protein ligase XIAP (Homo sapiens, UniProt P98170). Kind of test: Binding affinity to recombinant XIAP BIR3 by FP assay. Summed up: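 Competitive fluorescence-polarization assay on the XIAP BIR3 domain; binding expressed as Ki.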
Sequence of E3 ubiquitin-protein ligase XIAP (P98170 whole entry, the tested form may be a part): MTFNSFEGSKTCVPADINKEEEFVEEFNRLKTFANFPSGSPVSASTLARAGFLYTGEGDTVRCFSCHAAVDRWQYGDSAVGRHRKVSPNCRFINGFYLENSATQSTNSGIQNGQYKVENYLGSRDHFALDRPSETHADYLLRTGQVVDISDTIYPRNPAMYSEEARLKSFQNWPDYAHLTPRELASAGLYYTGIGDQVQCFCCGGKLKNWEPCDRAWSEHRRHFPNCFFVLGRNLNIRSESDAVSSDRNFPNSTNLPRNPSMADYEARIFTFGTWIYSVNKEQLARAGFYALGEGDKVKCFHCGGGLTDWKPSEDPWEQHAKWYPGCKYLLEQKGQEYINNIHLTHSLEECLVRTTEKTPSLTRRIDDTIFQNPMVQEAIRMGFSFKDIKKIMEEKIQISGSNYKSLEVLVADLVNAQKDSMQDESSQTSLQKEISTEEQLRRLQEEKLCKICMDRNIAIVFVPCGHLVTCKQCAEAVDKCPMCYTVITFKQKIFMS
Another test concerns MDA-MB-231. As to the kind of experiment: Growth inhibition in human MDA-MB-231 cell line. The class given is functional, cell-based. The essentials:
(§1)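 Human cancer cells (MDA-MB-231 (2LMP) breast line; PC-3 prostate line) exposed to compound for 4 days across a concentration series spanning 0.01–100 μM. Growth read by WST assay; IC50 taken from the dose-response curve.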

A further test concerns PC-3. As to the kind of experiment: Growth inhibition in human PC3 cell line. The class given is functional, cell-based. The essentials: as §1

Broadly, the Ki is the dissociation constant of the complex between target and ligand, obtained from inhibition or displacement. In general, IC50 refers to the midpoint of a concentration-inhibition curve. A lower IC50 goes with higher potency.

Structures are written as SMILES.

Regarding `O=C1C=C(O)C(=O)C(CCCCc2ccccc2)=C1O`, in test [1], the Ki came out at 1300 nM. Still for that read-out and setting: as for `CCC1=C(O)C(=O)C=C(O)C1=O`, the figure is 10400 nM. Take `O=C1C=C(O)C(=O)C(CCc2ccccc2)=C1O`: the Ki in test [1] worked out at 710 nM. The same measure, in the same setting: as for `CCCCc1cccc(CCC2=C(O)C(=O)C=C(O)C2=O)c1`, the figure is 480 nM. In the case of `Cc1cccc(CCc2cccc(CCC3=C(O)C(=O)C=C(O)C3=O)c2)c1`, the IC50 with MDA-MB-231 was 5000 nM; in the test on PC-3, 5500 nM. Consider `CCCCCCCCCCCC1=C(O)C(=O)C=C(O)C1=O` [EMBELIN], for which, in test [1], the Ki was found to be 400 nM.
